Measurements reported in paper PMC3092375 (Journal of natural products, 2011).

Key:
human neutrophils [1] = experiment: superoxide anion generation by human neutrophils in response to fMLP/CB; type: cell-based; settings: Neutrophil
human neutrophils [2] = experiment: elastase release by human neutrophils in response to fMLP/CB; type: cell-based; settings: read-out: elastase IC50, mean ± S.E.M. (n = 3–4)
α-glucosidase = α-glucosidase (Saccharomyces cerevisiae, UniProt P53341); settings: previous report; cited from earlier work
Chain of α-glucosidase (P53341 whole entry): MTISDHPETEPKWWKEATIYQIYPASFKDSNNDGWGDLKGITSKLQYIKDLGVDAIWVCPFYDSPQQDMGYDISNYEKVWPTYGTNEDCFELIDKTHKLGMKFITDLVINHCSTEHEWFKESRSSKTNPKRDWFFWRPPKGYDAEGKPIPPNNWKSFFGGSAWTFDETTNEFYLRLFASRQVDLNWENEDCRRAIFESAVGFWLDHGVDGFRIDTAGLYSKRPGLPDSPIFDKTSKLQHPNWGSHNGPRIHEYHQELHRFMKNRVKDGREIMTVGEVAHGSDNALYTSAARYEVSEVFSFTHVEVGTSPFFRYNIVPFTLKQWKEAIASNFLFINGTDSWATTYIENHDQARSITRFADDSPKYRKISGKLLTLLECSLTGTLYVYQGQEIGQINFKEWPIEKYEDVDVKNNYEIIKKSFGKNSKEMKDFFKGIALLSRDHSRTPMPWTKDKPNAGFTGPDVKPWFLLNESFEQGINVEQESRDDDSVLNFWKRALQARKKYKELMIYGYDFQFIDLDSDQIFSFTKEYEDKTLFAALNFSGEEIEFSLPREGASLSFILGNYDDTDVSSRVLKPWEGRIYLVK

[3] = test system: HCT-8 (colon) cancer cell line; experiment: in vitro cytotoxicity; type: cell-based, human; settings: HCT-8 colon cells; compared with KB and DU145
Procedure, shortened: (§1)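 Cells grown in RPMI-1640 with 25 mM HEPES, 0.25% sodium bicarbonate, 10% FBS and 100 μg/mL kanamycin. Freshly trypsinized cells were seeded at 5000 per well, and test compound was added from DMSO-diluted stock. After three days, cells were fixed with cold 10% TCA and stained with 0.4% sulforhodamine B, and the solubilized dye was read at 562 nm.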

[4] = test system: DU145 (prostate) cancer cell line; experiment: in vitro cytotoxicity; type: cell-based, human; settings: DU145 versus the other cancer cell lines
[5] = test system: A549 (lung) cancer cell line; experiment: in vitro cytotoxicity; type: cell-based, human; settings: A549 lung cells; compared with KB and DU145
Procedure, shortened: as §1

[6] = test system: KB (nasopharyngeal) cancer cell line; experiment: in vitro cytotoxicity; type: cell-based, human; settings: KB versus the other cancer cell lines

In the case of `c1ccc2c(c1)[I+]c1ccccc1-2` [DPI, Diphenyleneiodonium, reference compound], the IC50 (human neutrophils [1]; read-out: superoxide IC50) is reported as 1020 ± 350 nM.

Molecule `O=S(=O)(F)Cc1ccccc1` [PMSF, phenylmethylsulfonyl fluoride] has an IC50 (human neutrophils [2]) of 95 ± 25 µM.

In the case of `CCCCCCC/C=C\CC#CC#CC(O)CC` (stereo not drawn) [Compound 25, panaxjapyne A], the “inhibition of α-glucosidase activity” value (α-glucosidase) is given as “strongly inhibited”.

With `C/C(=C/CC[C@](C)(O)[C@H]1CC[C@]2(C)[C@@H]1[C@H](O)C[C@@H]1[C@@]3(C)CC[C@H](O)C(C)(C)[C@@H]3[C@@H](O[C@@H]3O[C@H](CO)[C@@H](O)[C@H](O)[C@H]3O[C@@H]3O[C@H](CO)[C@@H](O)[C@H](O)[C@H]3O)C[C@]12C)CO` [Compound 1, panajaponol A] the cytotoxicity [3] was “significantly less susceptible”, the selective cytotoxic activity [4] was “greater than two- to three-fold selective” and the cytotoxicity [5] was “significantly less susceptible”. For the same molecule, the selective cytotoxic activity [6] was “greater than two- to three-fold selective”.

For `C=C[C@H](O)C#CC#C/C=C/[C@@H](O)CCCCCCC` [Compound 29, (3S,10S)-panaxydiol], the “inhibition of α-glucosidase activity” value (α-glucosidase) is given as “strongly inhibited”.

In the case of `C=CCCCCC[C@H](O)[C@@H](O)CC#CC#C[C@@H](O)CC` [Compound 27, panaxjapyne C], the “inhibition of α-glucosidase activity” value (α-glucosidase) is listed as “strongly inhibited”.

With `CC1(C)CC[C@]2(C(=O)O[C@@H]3O[C@H](CO)[C@@H](O)[C@H](O)[C@H]3O)CC[C@]3(C)C(=CC[C@@H]4[C@@]5(C)CC[C@H](O[C@@H]6O[C@H](C(=O)O)[C@@H](O[C@H]7O[C@@H](CO)[C@H](O)[C@H]7O)[C@H](O[C@@H]7O[C@H](CO)[C@@H](O)[C@H](O)[C@H]7O)[C@H]6O)C(C)(C)[C@@H]5CC[C@]43C)[C@@H]2C1` [Compound 9, stipuleanoside R2] the IC50 (human neutrophils [1]; read-out: IC50 values, inhibition of superoxide anion generation and elastase release) was 780 to 43600 nM.

In the case of `C=C[C@H](O)C#CC#CC[C@@H](O)[C@H](O)CCCCCCC` [Compound 30, (3S,9R,10R)-panaxytriol], the “inhibition of α-glucosidase activity” value (α-glucosidase) is listed as “strongly inhibited”.

For `C=C[C@@H](O)C#CC#CC/C=C\CCCCCCC` [Compound 28, (3R)-(−)-falcarinol], the “inhibition of α-glucosidase activity” value (α-glucosidase) is listed as “strongly inhibited”.
